Results as given in paper PMC3048920 (Clinical cancer research : an official journal of the …, 2011).

How the values were obtained:
[1] = test system: advanced malignant solid tumors; experiment: Tumor response; assay type: in vivo, human
NSCLC = experiment: Tumor response in NSCLC patients, correlated with tumor genotype; assay type: in vivo, human
In short: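 NSCLC patients treated with oral once-daily test compound had tumors assessed by RECIST v1.0 at baseline, every two cycles and at end of treatment. Response was related to genotype. Archived tumor, or a fresh baseline biopsy where feasible, was tested for EGFR and KRAS mutations and EGFR/HER2 copy number by site laboratories, Pfizer or Genzyme.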

[2] = test system: patients with advanced solid malignancies; experiment: Treatment-related adverse events and laboratory abnormalities; assay type: in vivo
[3] = test system: patients with advanced solid malignancies; experiment: Phase I dose escalation: dose-limiting toxicities and maximum tolerated dose; assay type: in vivo; details: for Even ts, n/N: DLT events, cycle 1
[4] = human, in vivo
[5] = test system: Ki67 and pERK1/2 (pMAPK) in skin biopsies; experiment: Skin biopsy pharmacodynamic biomarkers by immunohistochemistry; assay type: in vivo, human; details: with increased dose, Cmax, AUCtau and Ctrough; baseline vs cycle 1 day 14; P < 0.05
[6] = EGFR Exon 19 deletion, 17 patients
[7] = EGFR Exon 19 deletion/T790M, 4 patients
[8] = EGFR Exon 20 insertion, 6 patients (one not evaluable)
[9] = EGFR mutation unknown, 12 patients (one not evaluable)
[10] = EGFR wild type, 12 patients (one not evaluable)
[11] = Schedule A (n = 111), treatment-related, all cycles
[12] = Schedule B (n = 10), treatment-related, all cycles

COc1cc2ncnc(Nc3ccc(F)c(Cl)c3)c2cc1NC(=O)/C=C/CN1CCCCC1 [PF299804]
complete responses ([1]; 110 patients with at least one response evaluation): No complete responses
patients with PR ([1]; four of 110 evaluated patients, all NSCLC): 3.6%
patients with stable disease as best response ([1]; over all treatment cohorts, 110 evaluated): 44 patients
objective response to treatment (NSCLC; 4 patients with exon 19 deletions and documented T790M): None
Treatment Outcome, PD (patients) (NSCLC; [6]): 7
Treatment Outcome, PR (patients) (NSCLC; [6]): 2
Treatment Outcome, SD (patients) (NSCLC; [6]): 8
Treatment Outcome, PD (patients) (NSCLC; [7]): SD:2; PD:2
Treatment Outcome, SD (patients) (NSCLC; [7]): SD:2; PD:2
Treatment Outcome, PD (patients) (NSCLC; [8]): 2
Treatment Outcome, PR (patients) (NSCLC; [8]): 1
Treatment Outcome, SD (patients) (NSCLC; [8]): 2
Treatment Outcome, PD (patients) (NSCLC; EGFR L858R, 4 patients): 1
Treatment Outcome, SD (patients) (NSCLC; EGFR L858R, 4 patients): 3
Treatment Outcome, PD (patients) (NSCLC; EGFR mutant, Other, 2 patients): SD: 1; PD:1
Treatment Outcome, SD (patients) (NSCLC; EGFR mutant, Other, 2 patients): SD: 1; PD:1
Treatment Outcome, IND (patients) (NSCLC; [9]): 1
Treatment Outcome, PD (patients) (NSCLC; [9]): 2
Treatment Outcome, PR (patients) (NSCLC; [9]): 1
Treatment Outcome, SD (patients) (NSCLC; [9]): 7
Treatment Outcome, IND (patients) (NSCLC; [10]): 1
Treatment Outcome, PD (patients) (NSCLC; [10]): 5
Treatment Outcome, SD (patients) (NSCLC; [10]): 5
Treatment Outcome, SD (patients) (NSCLC; HER2 amplified, 2 patients): SD:2
additional patients with stable disease (SD) of ≥6 weeks duration (NSCLC; NSCLC patients): 28 patients
Anorexia, Grade 1, n (%) [2, 11]: 12 (10.8) n (%)
Anorexia, Grade 2, n (%) [2, 11]: 9 (8.1) n (%)
Anorexia, Grade 3, n (%) [2, 11]: 2 (1.8) n (%)
Anorexia, Total, n (%) [2, 11]: 23 (20.7) n (%)
Dermatitis acneiform, Grade 1, n (%) [2, 11]: 11 (9.9) n (%)
Dermatitis acneiform, Grade 2, n (%) [2, 11]: 3 (2.7) n (%)
Dermatitis acneiform, Grade 3, n (%) [2, 11]: 6 (5.4) n (%)
Dermatitis acneiform, Total, n (%) [2, 11]: 20 (18.0) n (%)
Diarrhea, Grade 1, n (%) [2, 11]: 43 (38.7) n (%)
Diarrhea, Grade 2, n (%) [2, 11]: 20 (18.0) n (%)
Diarrhea, Grade 3, n (%) [2, 11]: 11 (9.9) n (%)
Diarrhea, Total, n (%) [2, 11]: 74 (66.7) n (%)
Dry skin, Grade 1, n (%) [2, 11]: 29 (26.1) n (%)
Dry skin, Grade 2, n (%) [2, 11]: 1 (0.9) n (%)
Dry skin, Grade 3, n (%) [2, 11]: 0 n (%)
Dry skin, Total, n (%) [2, 11]: 30 (27.0) n (%)
Fatigue, Grade 1, n (%) [2, 11]: 20 (18.0) n (%)
Fatigue, Grade 2, n (%) [2, 11]: 15 (13.5) n (%)
Fatigue, Grade 3, n (%) [2, 11]: 3 (2.7) n (%)
Fatigue, Total, n (%) [2, 11]: 38 (34.2) n (%)
Nausea, Grade 1, n (%) [2, 11]: 28 (25.2) n (%)
Nausea, Grade 2, n (%) [2, 11]: 7 (6.3) n (%)
Nausea, Grade 3, n (%) [2, 11]: 1 (0.9) n (%)
Nausea, Total, n (%) [2, 11]: 36 (32.4) n (%)
Rash, Grade 1, n (%) [2, 11]: 30 (27.0) n (%)
Rash, Grade 2, n (%) [2, 11]: 16 (14.4) n (%)
Rash, Grade 3, n (%) [2, 11]: 4 (3.6) n (%)
Rash, Total, n (%) [2, 11]: 50 (45.0) n (%)
Stomatitis, Grade 1, n (%) [2, 11]: 17 (15.3) n (%)
Stomatitis, Grade 2, n (%) [2, 11]: 9 (8.1) n (%)
Stomatitis, Grade 3, n (%) [2, 11]: 4 (3.6) n (%)
Stomatitis, Total, n (%) [2, 11]: 30 (27.0) n (%)
Vomiting, Grade 1, n (%) [2, 11]: 14 (12.6) n (%)
Vomiting, Grade 2, n (%) [2, 11]: 3 (2.7) n (%)
Vomiting, Grade 3, n (%) [2, 11]: 1 (0.9) n (%)
Vomiting, Total, n (%) [2, 11]: 18 (16.2) n (%)
Alopecia, Grade 1, n (%) [2, 12]: 2 (20.0) n (%)
Alopecia, Grade 2, n (%) [2, 12]: 0 n (%)
Alopecia, Grade 3, n (%) [2, 12]: 0 n (%)
Alopecia, Total, n (%) [2, 12]: 2 (20.0) n (%)
Anorexia, Grade 1, n (%) [2, 12]: 0 n (%)
Anorexia, Grade 2, n (%) [2, 12]: 3 (30.0) n (%)
Anorexia, Grade 3, n (%) [2, 12]: 0 n (%)
Anorexia, Total, n (%) [2, 12]: 3 (30.0) n (%)
Dermatitis acneiform, Grade 1, n (%) [2, 12]: 0 n (%)
Dermatitis acneiform, Grade 2, n (%) [2, 12]: 3 (30.0) n (%)
Dermatitis acneiform, Grade 3, n (%) [2, 12]: 0 n (%)
Dermatitis acneiform, Total, n (%) [2, 12]: 3 (30.0) n (%)
Diarrhea, Grade 1, n (%) [2, 12]: 2 (20.0) n (%)
Diarrhea, Grade 2, n (%) [2, 12]: 5 (50.0) n (%)
Diarrhea, Grade 3, n (%) [2, 12]: 2 (20.0) n (%)
Diarrhea, Total, n (%) [2, 12]: 9 (90.0) n (%)
Dry eye, Grade 1, n (%) [2, 12]: 1 (10.0) n (%)
Dry eye, Grade 2, n (%) [2, 12]: 2 (20.0) n (%)
Dry eye, Grade 3, n (%) [2, 12]: 0 n (%)
Dry eye, Total, n (%) [2, 12]: 3 (30.0) n (%)
Dry skin, Grade 1, n (%) [2, 12]: 1 (10.0) n (%)
Dry skin, Grade 2, n (%) [2, 12]: 2 (20.0) n (%)
Dry skin, Grade 3, n (%) [2, 12]: 0 n (%)
Dry skin, Total, n (%) [2, 12]: 3 (30.0) n (%)
Eye pain, Grade 1, n (%) [2, 12]: 2 (20.0) n (%)
Eye pain, Grade 2, n (%) [2, 12]: 0 n (%)
Eye pain, Grade 3, n (%) [2, 12]: 0 n (%)
Eye pain, Total, n (%) [2, 12]: 2 (20.0) n (%)
Fatigue, Grade 1, n (%) [2, 12]: 0 n (%)
Fatigue, Grade 2, n (%) [2, 12]: 3 (30.0) n (%)
Fatigue, Grade 3, n (%) [2, 12]: 1 (10.0) n (%)
Fatigue, Total, n (%) [2, 12]: 4 (40.0) n (%)
Nausea, Grade 1, n (%) [2, 12]: 1 (10.0) n (%)
Nausea, Grade 2, n (%) [2, 12]: 2 (20.0) n (%)
Nausea, Grade 3, n (%) [2, 12]: 1 (10.0) n (%)
Nausea, Total, n (%) [2, 12]: 4 (40.0) n (%)
Pruritus, Grade 1, n (%) [2, 12]: 2 (20.0) n (%)
Pruritus, Grade 2, n (%) [2, 12]: 0 n (%)
Pruritus, Grade 3, n (%) [2, 12]: 0 n (%)
Pruritus, Total, n (%) [2, 12]: 2 (20.0) n (%)
Rash, Grade 1, n (%) [2, 12]: 4 (40.0) n (%)
Rash, Grade 2, n (%) [2, 12]: 2 (20.0) n (%)
Rash, Grade 3, n (%) [2, 12]: 0 n (%)
Rash, Total, n (%) [2, 12]: 6 (60.0) n (%)
Skin exfoliation, Grade 1, n (%) [2, 12]: 1 (10.0) n (%)
Skin exfoliation, Grade 2, n (%) [2, 12]: 0 n (%)
Skin exfoliation, Grade 3, n (%) [2, 12]: 1 (10.0) n (%)
Skin exfoliation, Total, n (%) [2, 12]: 2 (20.0) n (%)
Skin fissures, Grade 1, n (%) [2, 12]: 2 (20.0) n (%)
Skin fissures, Grade 2, n (%) [2, 12]: 1 (10.0) n (%)
Skin fissures, Grade 3, n (%) [2, 12]: 0 n (%)
Skin fissures, Total, n (%) [2, 12]: 3 (30.0) n (%)
Stomatitis, Grade 1, n (%) [2, 12]: 1 (10.0) n (%)
Stomatitis, Grade 2, n (%) [2, 12]: 1 (10.0) n (%)
Stomatitis, Grade 3, n (%) [2, 12]: 1 (10.0) n (%)
Stomatitis, Total, n (%) [2, 12]: 3 (30.0) n (%)
Vomiting, Grade 1, n (%) [2, 12]: 2 (20.0) n (%)
Vomiting, Grade 2, n (%) [2, 12]: 1 (10.0) n (%)
Vomiting, Grade 3, n (%) [2, 12]: 0 n (%)
Vomiting, Total, n (%) [2, 12]: 3 (30.0) n (%)
total AEs ([2]; all 121 patients): 1,416 AEs
AEs considered to be related to study drug ([2]; all schedules): 709 AEs
patients experiencing AEs related to study drug ([2]; all schedules, of 121): 111 patients
AEs considered to be related to study drug ([2]; schedule A): 626 AEs
patients experiencing AEs related to study drug ([2]; schedule A): 102 patients
patients with dose interruptions as a result of treatment-related AEs ([2]; schedule A): 29
AEs considered to be related to study drug ([2]; schedule B): 83 AEs
patients with dose interruptions as a result of treatment-related AEs ([2]; schedule B): 3
total number of DLTs, share of treated patients ([3]; 45 mg including loading-dose cohort, four of 71 treated patients): 6%
total number of DLTs, share of treated patients ([3]; 45 mg, two of 52 treated patients): 4%
Even ts, n/N ([3]; Schedule A, 0.5 mg/day): 0/3
Even ts, n/N ([3]; Schedule A, 1 mg/day): 0/3
Even ts, n/N ([3]; Schedule A, 2 mg/day): 0/3
Even ts, n/N ([3]; Schedule A, 4 mg/day): 0/5
Even ts, n/N ([3]; Schedule A, 8 mg/day): 0/3
Even ts, n/N ([3]; Schedule A, 16 mg/day): 0/4
Even ts, n/N ([3]; Schedule A, 30 mg/day): 1/13
Even ts, n/N ([3]; Schedule A, 45 mg/day (loading dose)): 2/19
Even ts, n/N ([3]; Schedule A, 45 mg/day): 2/52
Even ts, n/N ([3]; Schedule A, 60 mg/day): 3/6
Even ts, n/N ([3]; Schedule B, 60 mg/day): 1/10
maximum tolerated dose (MTD) ([3]; continuous once-daily dosing): 45 mg/day
terminal half-life (t1/2) [4]: 59 to 85 h
levels of pMAPK in skin biopsy [5]: significantly decreased
